# Screening results deposited in PubChem BioAssay by several laboratories.
# STAT3 activator – IL-6 driven STAT3 reporter potentiators, primary screen, U3A cells, luciferase, luminescence, MLSCN library | IL-6 STAT3-luciferase reporter; 100% = signal with IL-6 EC80 alone | activation (% of control), % at 5.6 µM | 190,000 compounds, 0.91% hits;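 active = activation above the screen-wide mean of compound activation plus 3 SD, cut at about 130% in these data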;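 note: 0% = background luminescence of wells with medium and substrate only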
#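 Test system: Human STAT1-deficient U3A cells with stable STAT3-luciferase reporter | Also added: Interleukin-6, 33 ng/mL | Timing: Compound pre-incubation 1 h before IL-6, then 6 h stimulation at 37 °C | Technique: Luciferase reporter luminescence | Read-out: Percent of IL-6-only median luminescence | Benchmarks: IL-6-only wells as 100% reference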
# ABCB6 inh 2 – ABCB6 transporter inhibitors, primary screen, K562-ABCB6 cells, flow cytometry, MLPCN library | ATP-binding cassette sub-family B member 6 (Homo sapiens), Q9NP58 | K562-ABCB6 porphyrin accumulation, 1 h; active compounds read low | fluorescence ratio to DMSO, % at 10 µM | 360,000 compounds, 0.19% hits | AID 602162, 2011;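 active = fluorescence ratio to DMSO below 75%, the collection mean minus 3 SD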;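 note: signal is porphyrin accumulated inside mitochondria; 100% equals median channel fluorescence of DMSO control wells; lower ratio means ABCB6 inhibition with less porphyrin fluorescence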
# GAA850 FXN act – FXN promoter activators, primary screen, cell-based, luciferase luminescence, HEK293 lucGAA850; HEK293 lucGAA850 FXN promoter luciferase reporter, 24 h; percent of 10 µM SAHA response; activation, % at 6 µM; 360,000 compounds, 0.56% hits;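 active = activation above the average of all compounds screened plus 3 SD, cutoff fixed separately per campaign, cut at about 7.5% in these data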;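 note: 0% = DMSO wells and 100% = 10 µM SAHA wells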
# AHR activator – AHR activators, primary screen, cell-based, luminescence, luciferase reporter, human; Aryl hydrocarbon receptor (Homo sapiens), P35869; AHR-responsive luciferase reporter cells; activation, % at 5 µM; 320,000 compounds, 2.5% hits; AID 2796, 2010; in the data active = activation above about 47%;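 note: 0% = vehicle wells and 100% = reference agonist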
# AHR act confirm – AHR activators, confirmation, cell-based, luminescence, luciferase reporter, human; shares compounds with AHR activator; human cells, AHR-responsive luciferase reporter; activation, % at 9 µM; 2,300 compounds, 87% hits; in the data active = activation above about 49%;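 note: HepG2 hepatoma cells carrying a DRE-driven firefly luciferase reporter; 0% = vehicle wells and 100% = reference agonist wells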
# PXR act counter – human PXR activators, counter-screen for AHR activator project, cell-based, luciferase luminescence; shares compounds with AHR activator; cell-based PXR reporter; 2,300 compounds, 88% hits; activation, % at 11.6 µM; AID 434939, 2010; in the data active = activation above about 11%;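 note: human hepatoma DPX-2 cells expressing full-length human PXR; 0% = DMSO and 100% = reference agonist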
# Numbers without * were called inactive; · = not tested or not shown. Shown are actives, neighbours in structure and some others; about 3.3% of the full set was active somewhere.
SMILES,STAT3 activator,ABCB6 inh 2,GAA850 FXN act,AHR activator,AHR act confirm,PXR act counter
Nc1ccc(N=Nc2ccccc2)c(N)n1,100,99,3,3,·,·
CC(C)CC(=O)NC(Nc1ccc([N+](=O)[O-])cc1)C(Cl)(Cl)Cl (stereo not drawn),86,101,-1,1,·,·
N/C(=N\OC(=O)c1ccc(Cl)cc1[N+](=O)[O-])c1cccnc1,·,98,5,90*,91*,15*
COc1ccccc1-c1nc(C#N)c(N2CCN(c3ccccc3)CC2)o1,106,101,0,11,·,·
COc1ccccc1-c1nc(-c2ccncc2)no1,92,101,3,80*,83*,35*
CCCNC(=O)c1cc(C2CCCCN2C(=O)c2cccs2)on1 (stereo not drawn),·,100,-1,·,·,·
Cc1csc(NC(=O)CSc2ccc3nnc(-c4ccncc4)n3n2)n1,107,94,1,92*,65*,·
O=C(Nc1cc(Cl)ccc1N1CCOCC1)c1ccncc1,·,87,0,1,·,·
O=C(O)C1CC1C(=O)N1CCN(c2ccc(Cl)c(Cl)c2)CC1 (stereo not drawn),103,94,3,-1,·,·
CN1C(=O)C(CC(=O)Nc2ccc(F)cc2)N(NC(=O)c2cccc(F)c2)C1=S (stereo not drawn),·,99,-3,2,·,·
O=C(N=C1c2ccccc2CN1c1ccc(F)c(Cl)c1)c1cccnc1Cl,95,·,·,123*,113*,158*
COc1ccc(C2=NN(C(C#N)c3ccc(OC)c(OC)c3)C(c3ccccc3)C2)cc1 (stereo not drawn),103,104,3,107*,74*,21*
O=C1c2ccccc2C(=O)c2cc(N3CCCCC3)ccc21,·,881,-3,·,·,·
COc1ccc(-c2csc(-c3cccs3)n2)c(OC)c1,107,96,5,80*,119*,39*
CCCCNC(=O)CC1Nc2ccccc2NC1=O (stereo not drawn),96,97,1,86*,52*,58*
COc1cc(/C=N/NC(=O)c2nc3ccccn3c2C)cc(OC)c1O,98,101,-2,10,·,·
CCCn1c(=N)n(CC(=O)c2ccc(Cl)cc2)c2ccccc21,·,97,-3,86*,80*,31*
O=c1nc(Nc2ccc(Br)cc2)sc2ccc([N+](=O)[O-])cc12,·,95,0,96*,102*,·
O=C(NCCc1ccccc1)C1Cc2c(-c3ccc4c(c3)OCO4)ccnc2O1 (stereo not drawn),·,98,-2,·,·,·
COc1ccc(NC(=O)c2c(NC(=O)CNCc3ccco3)sc3c2CCC3)c(OC)c1,86,108,0,6,·,·
O=C(c1ccc(-c2ccccc2)cc1)c1ccc([N+](=O)[O-])cc1,·,·,·,1,·,·
C/C(=N\NC(=O)c1ccccc1)c1ccc2c(c1)OCO2,113,100,3,2,·,·
CC(=O)Nc1ccc(C(=O)Nc2ccc3c(c2)OCO3)cc1,101,107,1,11,·,·
O=C(O)CCSc1nnc(SCC(=O)NC2CCS(=O)(=O)C2)s1 (stereo not drawn),·,98,2,-2,·,·
O=C(Nc1ccc(-c2n[nH]c(=S)o2)cc1)c1ccccc1Cl,·,97,0,6,·,·
SMILES,STAT3 activator,ABCB6 inh 2,GAA850 FXN act,AHR activator,AHR act confirm,PXR act counter
COC(=O)c1cn(NC(=O)c2cccc(F)c2)c(=O)c2ccccc12,93,97,1,0,·,·
CCN(CC)S(=O)(=O)c1cc(NC(=O)CSc2nnc(N)s2)ccc1C,·,84,0,0,·,·
COc1ccc2c(c1)O[C@H](c1ccc3c(c1)OCO3)[C@@H](O)C2=O,109,97,4,87*,95*,26*
COc1ccccc1C1CC(c2cccs2)=Nc2ccccc2S1 (stereo not drawn),133*,91,7,102*,93*,55*
CN1C2C=C3C(C#N)=C(N)C(C#N)(C#N)C(c4ccc(Br)cc4)C3C1CC2 (stereo not drawn),102,101,-4,110*,79*,107*
S=C(Nc1ccccc1Cl)N(CCCN1CCOCC1)Cc1ccccn1,103,101,1,39,·,·
Cc1nc2c(=O)[nH]c(=S)n(C)c2nc1C,100,91,0,81*,56*,4
Cc1cnc(NC(=O)C(C)N2CCN(C)CC2)s1 (stereo not drawn),99,98,1,1,·,·
CCOC(=O)c1cnc2cc(F)c(F)cc2c1N1CCN(C)CC1,·,101,0,0,·,·
Cc1ccc(Nc2cc(C)nc3nc(C)nn23)cc1,90,100,0,124*,14,9
COc1ccc(NC(=O)c2ccco2)cc1NC(=O)c1ccccc1F,·,101,-3,87*,95*,12*
CCCN1C(=O)c2cc(C(=O)Nc3ccc(OC)cc3OC)ccc2C1Nc1ccc(OC)cc1OC (stereo not drawn),96,99,3,107*,79*,64*
O=C(Nc1ccccc1)c1oc2ccccc2c1NC(=O)C1CC1,·,96,2,103*,-3,51*
O=C1Nc2ccccc2/C1=C/c1ccccc1F,·,95,5,94*,93*,17*
NC(=O)c1c(NC(=O)c2ccccc2F)sc2c1CCCC2,·,93,4,205*,104*,28*
CN(C)S(=O)(=O)Oc1ccsc1C(=O)Nc1ccc(Cl)c(Cl)c1,98,98,-1,90*,122*,35*
CC(=O)c1ccc(NC(=O)c2cc3ccccc3o2)cc1,·,93,3,8,·,·
Cc1ccccc1C(=O)Nc1ccc(Br)c(C)n1,88,99,3,88*,130*,52*
Cc1sc(NC(=O)c2cccs2)nc1-c1ccccc1,84,99,-1,29,·,·
Cc1cc(N2CCN(c3ccccc3)CC2)nc2ccccc12,·,97,2,125*,106*,20*
Clc1nc(NCCc2ccccc2)c2cn[nH]c2n1,·,101,6,·,·,·
COc1ccc(NC(=O)Nc2ccncc2)c(OC)c1,90,90,1,18,·,·
Cc1nc(N)nc(Nc2ccc(Cl)cc2)c1Br,96,100,2,92*,99*,·
O=C(NC1CCN(C(=O)Nc2cccc(Cl)c2)CC1)C1CCCCC1,·,89,1,4,·,·
CC(C)(C)n1nnnc1CN(Cc1ccco1)Cc1cc2cc3c(cc2[nH]c1=O)OCO3,97,98,1,111*,96*,197*
N#Cc1c(SCC(=O)Nc2ccc(C(F)(F)F)cc2)sc2c(O)cc(=O)[nH]c12,·,95,-2,3,·,·
CCN1CCN(c2ncnc3sc(C(=O)Nc4ccccc4F)c(C)c23)CC1,102,100,0,128*,75*,23*
